Measurements from ChEMBL document CHEMBL3351896, “Small Molecule that Reverses Dexamethasone Resistance in T-cell Acute Lymphoblastic Leukemia (T-ALL)” (ACS Med Chem Lett, 2014).
The source made the active and inactive calls. The calls are words filed in the database; no cut-off is given here.

Columns and labels:
Assay type in all cases: functional, cell-based
[1] = Growth inhibition of human CUTLL1 cells in presence of 1 uM dexamethasone after 48 hrs by alamar blue assay; conditions: CUTLL1, 48 h
Summary of the method: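 CUTLL1 cells given compound alone or with dexamethasone 1 μM. Growth inhibition measured by alamar blue after 48 h.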

CUTLL1 [2] = assay: Induction of PARP1 cleavage in human CUTLL1 cells at 25 uM after 24 hrs by western blotting method
Summary of the method: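 CUTLL1 cells exposed 24 h to compound (25 μM) alone, with 1 μM dexamethasone, or with dexamethasone plus 1 μM RU486. Apoptosis read as cleaved PARP by Western blot, quantified as fold change.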

CUTLL1 [3] = assay: Increase in GR expression in human CUTLL1 cells at < 25 uM after 24 hrs by Western blotting method
CUTLL1 [4] = assay: Effect on SPC25 gene expression in human CUTLL1 cells in presence of 1 uM dexamethasone at 30 uM after 24 hrs by microarray method
Summary of the method: (§1)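 Human CUTLL1 T-ALL cells exposed for 24 h to vehicle (DMSO), dexamethasone alone (1 μM), test compound alone (30 μM), or dexamethasone 1 μM plus compound 30 μM, each in triplicate. Expression profiled by microarray. Glucocorticoid-regulated gene sets from ALL patients on glucocorticoid therapy scored by GSEA. Leading-edge genes compared between the combination and dexamethasone alone.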

CUTLL1 [5] = assay: Effect on PCNA gene expression in human CUTLL1 cells in presence of 1 uM dexamethasone at 30 uM after 24 hrs by microarray method; summary of the method: as §1
CUTLL1 [6] = assay: Effect on CHAF1A gene expression in human CUTLL1 cells in presence of 1 uM dexamethasone at 30 uM after 24 hrs by microarray method
Summary of the method: (§2)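 CUTLL1 T-ALL cells exposed 24 h to vehicle (DMSO), dexamethasone alone (1 μM), test agent alone (30 μM), or dexamethasone (1 μM) plus test agent (30 μM), in triplicate. Expression profiled by microarray. Leading-edge genes from GSEA were compared between the dexamethasone-plus-agent and dexamethasone-alone groups, using glucocorticoid-regulated gene sets from ALL patients on glucocorticoid therapy.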

CUTLL1 [7] = assay: Effect on FEN1 gene expression in human CUTLL1 cells in presence of 1 uM dexamethasone at 30 uM after 24 hrs by microarray method; summary of the method: as §2
CUTLL1 [8] = assay: Effect on E2F7 gene expression in human CUTLL1 cells in presence of 1 uM dexamethasone at 30 uM after 24 hrs by microarray method; summary of the method: as §2
CUTLL1 [9] = assay: Effect on SOCS1 gene expression in human CUTLL1 cells in absence of 1 uM dexamethasone at 30 uM after 24 hrs by microarray method; summary of the method: as §1
CUTLL1 [10] = assay: Effect on APITD1 gene expression in human CUTLL1 cells in absence of 1 uM dexamethasone at 30 uM after 24 hrs by microarray method; summary of the method: as §2
CUTLL1 [11] = assay: Effect on PFAS gene expression in human CUTLL1 cells in absence of 1 uM dexamethasone at 30 uM after 24 hrs by microarray method; summary of the method: as §1
CUTLL1 [12] = assay: Effect on SPC25 gene expression in human CUTLL1 cells in absence of 1 uM dexamethasone at 30 uM after 24 hrs by microarray method; summary of the method: as §1
CUTLL1 [13] = assay: Effect on RUVBL1 gene expression in human CUTLL1 cells in absence of 1 uM dexamethasone at 30 uM after 24 hrs by microarray method; summary of the method: as §1
CUTLL1 [14] = assay: Effect on GINS2 gene expression in human CUTLL1 cells in absence of 1 uM dexamethasone at 30 uM after 24 hrs by microarray method; summary of the method: as §2
CUTLL1 [15] = assay: Effect on USP1 gene expression in human CUTLL1 cells in absence of 1 uM dexamethasone at 30 uM after 24 hrs by microarray method; summary of the method: as §1
CUTLL1 [16] = assay: Effect on TK1 gene expression in human CUTLL1 cells in absence of 1 uM dexamethasone at 30 uM after 24 hrs by microarray method; summary of the method: as §1

Q: With `Nc1ncc(-c2ccncc2)c(C2CC2)n1` as the molecule, how does the EC50 [1] read?
A: The EC50 was 28 µM.

Q: And the Activity (CUTLL1 [2])?
A: Its Activity is “inactive”.

Q: And the Activity (CUTLL1 [3])?
A: Its Activity is “inactive”.

Q: And the Activity (CUTLL1 [4])?
A: The Activity was “Active”.

Q: What about the Activity (CUTLL1 [5]) of the same molecule?
A: The Activity was “Active”.

Q: What about the Activity (CUTLL1 [6]) of the same molecule?
A: Its Activity is “Active”.

Q: What about the Activity (CUTLL1 [7]) of the same molecule?
A: The Activity was “Active”.

Q: And the Activity (CUTLL1 [8])?
A: The Activity was “Active”.

Q: What about the Activity (CUTLL1 [9]) of the same molecule?
A: The Activity was “inactive”.

Q: What about the Activity (CUTLL1 [10]) of the same molecule?
A: Its Activity is “inactive”.

Q: What about the Activity (CUTLL1 [11]) of the same molecule?
A: The Activity was “inactive”.

Q: And the Activity (CUTLL1 [12])?
A: The Activity was “inactive”.

Q: What about the Activity (CUTLL1 [13]) of the same molecule?
A: The Activity was “inactive”.

Q: And the Activity (CUTLL1 [14])?
A: The Activity was “inactive”.

Q: And the Activity (CUTLL1 [15])?
A: The Activity was “inactive”.

Q: What about the Activity (CUTLL1 [16]) of the same molecule?
A: Its Activity is “inactive”.
